A word on the inhibition: it is the drop in the measured response relative to a control, in per cent.

Active and inactive are the calls of the source. No cut-off for these calls is given here.

Assay [1] is described as follows: Metal chelating activity assessed as compound-Cu2+ complex formation by measuring decrease in absorption with spectral shift to red end at 25 uM incubated for 5 mins in presence of 25 uM CuCl2 by UV-visible spectrophotometry.
The target of assay [2] is Amyloid-beta precursor protein (Homo sapiens) (UniProt P05067). The assay can be described thus: Inhibition of HFIP-pretreated amyloid beta (1 to 42) (unknown origin) self-aggregation at 20 uM after 72 hrs by uranyl acetate staining based transmission electron microscopy. In short, it runs like this:
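Aβ1-42 was incubated alone or with compound for 72 h at 37 °C. Fibril formation was then examined by transmission electron microscopy, with curcumin as positive control.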

Assay [3] has the same target. The assay is described as follows: Inhibition of HFIP-pretreated amyloid beta (1 to 42) (unknown origin) self-aggregation at 20 uM after 48 hrs by thioflavin-T fluorescence assay.
Assay [4] can be described thus: Metal chelating activity assessed as compound-Zn2+ complex formation at 25 uM incubated for 5 mins in presence of 25 uM ZnCl2 by UV-visible spectrophotometry.
Assay [5] is described as follows: Metal chelating activity assessed as compound-Fe2+ complex formation at 25 uM incubated for 5 mins in presence of 25 uM FeSO4 by UV-visible spectrophotometry.
For assay [6], the species on record is Danio rerio. The assay is described as follows: Cognition enhancement in aluminium chloride-induced Alzheimer's disease zebra fish model assessed as Response efficiency at 10 uM treated from 3 dpf to 5 dpf relative to control. In kind it is functional. In short, it runs like this: (§1)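 Zebrafish larvae were exposed to 150 µM AlCl₃ from 3 to 5 dpf, with the test drug co-administered over the same 3–5 dpf window. There were 30 fish per group. Dyskinesia recovery rate (DRR) and response efficiency (RE) were both calculated from the average swimming speed of drug-treated fish, with p values reported.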

Assay [7] has as its system Mus musculus. The assay is described as follows: Cognition enhancement in aluminium trichloride-induced amnesia mouse model assessed as total swimming time at 2 mg/kg administered via gastric gavage for 30 days by SMG-2 programmable water maze test. In kind it is functional, organism-based.
The subject of assay [8] is Mus musculus. The assay can be described thus: Cognition enhancement in aluminium trichloride-induced amnesia mouse model assessed as error times at 2 mg/kg administered via gastric gavage for 30 days by SMG-2 programmable water maze test. In kind it is functional, organism-based.
The species entered for assay [9] is Danio rerio. The assay is described as follows: Cognition enhancement in aluminium chloride-induced Alzheimer's disease zebra fish model assessed as Response efficiency at 50 uM treated from 3 dpf to 5 dpf relative to control. Type of assay: functional. In short, it runs like this: as §1
Assay [10] is filed under the species Danio rerio. The assay can be described thus: Cognition enhancement in aluminium chloride-induced Alzheimer's disease zebra fish model assessed as Dyskinesia recovery rate at 250 uM treated from 3 dpf to 5 dpf relative to control. Type of assay: functional. In short, it runs like this: as §1
The species entered for assay [11] is Danio rerio. The assay can be described thus: Cognition enhancement in aluminium chloride-induced Alzheimer's disease zebra fish model assessed as Dyskinesia recovery rate at 10 uM treated from 3 dpf to 5 dpf relative to control. In kind it is functional. In short, it runs like this: as §1
The species named for assay [12] is Danio rerio. The assay can be described thus: Cognition enhancement in aluminium chloride-induced Alzheimer's disease zebra fish model assessed as Dyskinesia recovery rate at 50 uM treated from 3 dpf to 5 dpf relative to control. In kind it is functional. The procedure, abridged:
as §1

The species entered for assay [13] is Danio rerio. The assay can be described thus: Cognition enhancement in aluminium chloride-induced Alzheimer's disease zebra fish model assessed as Response efficiency at 250 uM treated from 3 dpf to 5 dpf relative to control. In kind it is functional. In short, it runs like this: as §1
Assay [14] is filed under the species Mus musculus. The assay is described as follows: Cognition enhancement in scopolamine-induced amnesia mouse model by Morris water maze test. Type of assay: functional, organism-based.

Chain of Amyloid-beta precursor protein (Homo sapiens) (P05067 whole entry): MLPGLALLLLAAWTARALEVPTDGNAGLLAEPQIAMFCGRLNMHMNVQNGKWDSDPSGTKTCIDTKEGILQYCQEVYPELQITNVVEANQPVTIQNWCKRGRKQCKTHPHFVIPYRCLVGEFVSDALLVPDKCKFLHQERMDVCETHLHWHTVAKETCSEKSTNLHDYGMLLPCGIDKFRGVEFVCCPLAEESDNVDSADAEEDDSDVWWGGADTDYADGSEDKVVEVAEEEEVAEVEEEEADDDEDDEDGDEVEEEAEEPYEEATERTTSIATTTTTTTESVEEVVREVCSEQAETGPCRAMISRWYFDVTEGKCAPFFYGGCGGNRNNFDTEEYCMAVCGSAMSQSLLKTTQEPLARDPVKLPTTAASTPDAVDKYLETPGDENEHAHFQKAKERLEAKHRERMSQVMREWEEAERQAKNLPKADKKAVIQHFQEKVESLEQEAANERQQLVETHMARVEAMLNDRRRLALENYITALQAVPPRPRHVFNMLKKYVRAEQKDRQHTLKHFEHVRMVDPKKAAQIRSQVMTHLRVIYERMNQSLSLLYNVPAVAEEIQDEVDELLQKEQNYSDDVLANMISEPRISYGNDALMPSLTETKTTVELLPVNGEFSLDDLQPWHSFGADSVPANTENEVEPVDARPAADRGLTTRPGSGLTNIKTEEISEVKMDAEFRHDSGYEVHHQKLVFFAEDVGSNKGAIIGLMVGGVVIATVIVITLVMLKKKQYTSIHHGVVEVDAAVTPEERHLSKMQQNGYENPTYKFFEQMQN

`CC(c1cc(O)c2ncccc2c1)N(C)C` (configuration not stated): the result in assay [1], in [4] and in [5] was Active. For the same molecule, the inhibition entry in assay [2] was “Active”. Further, the inhibition in assay [3] amounted to 44%.
Take `CCN(C)C(=O)Oc1cccc([C@H](C)N(C)C)c1` [RIVASTIGMINE]: the Activity was 126.3% in the assay listed under Danio rerio [6]; 86.6% in the assay filed under Danio rerio [9]; 58.6% in the assay filed under Danio rerio [10]; 53.4% in the assay listed under Danio rerio [11]; 64% in the assay listed under Danio rerio [12]; 175.1% in the assay filed under Danio rerio [13]. Further, the result in the assay with Mus musculus [7] and in the assay with Mus musculus [8] was inactive.
Take `Oc1c(I)cc(Cl)c2cccnc12`: the result in [1], in assay [4] and in assay [5] was Active. In the assay listed under Mus musculus [14], the outcome was inactive.

The values above are taken from ChEMBL document CHEMBL4393722, “Development of the "hidden" multifunctional agents for Alzheimer's disease” (Eur J Med Chem, 2019).
